Measured values as given in ChEMBL document CHEMBL4513216, “Probing the Open Global Health Chemical Diversity Library for Multistage-Active Starting Points for Next-Generation Antimalarials” (ACS Infect Dis, 2020).

Test: Toxicity liver stage against HepG2, at 10uM
Type: cell-based
Set-up: test concentration 10 uM, cell line HepG2-A16-CD81EGFP
Details: human, HepG2-A16-CD81EGFP cells; read-out: INHIBITION
Method in brief: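 Uninfected HepG2-A16-CD81EGFP cells, 3 × 10^3 per well, 1536-well, plated on prespotted compound at 10 μM final, parasite-free screening media added to match infected plates; puromycin 10 μM positive, DMSO 0.5% negative; run in parallel with 48 h PbLuc assay at 37 °C, 5% CO2; viability by CellTiter-Glo luminescence, normalized to controls.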

SMILES | cytotoxicity at 10 µM [%]
Cc1ccnc(NC(=O)c2ccc(Br)o2)c1 | -10.5
COCC(=O)Nc1ccc(-c2noc([C@@H]3CCCN3)n2)cn1 | -1.16
CC(C)NC(=O)NC[C@H]1OC[C@@H](NCc2ccncc2)[C@@H]1O | -4.07
O=C1NC[C@H]2CN(Cc3nccs3)CCN12 | -4.9
COCCn1cc(CC(=O)Nc2nc3c(s2)CCC3)c2ccccc21 | 32.8
CC(C)(C)S(=O)(=O)c1ccc(N2CCN(c3ccccn3)CC2)nn1 | -3.3
COC(=O)c1ccc(C(=O)NCC(O)c2cccn2C)cc1 (stereo unspecified) | -3.84
COc1ccc(C[C@H]2CNCC[C@@H]2OCC2CC2)cc1 | -1.24
O=C(NC1CCC1)C1CCC2(CN(C(=O)c3ccco3)C2)O1 (stereo unspecified) | -144
c1nc2n(c1CN1CCOCC1)CCN(C1CCOC1)CC2 (stereo unspecified) | -136
COCC(=O)N1CCc2nc(C(=O)Nc3cccnc3)sc2CC1 | 7.98
Cc1ccoc1C(=O)N1CCc2ncnc(-c3cnn(C)c3)c2CC1 | 16.9
Cn1cc(-c2cnc(N3CCOCC3)nc2)cc1C(=O)N1CCCC1 | -10.6
Cc1cccc(C(=O)Oc2cc(=O)n3cccc(C)c3n2)c1 | 1.11
O=C(NC1CCCC1)c1cc(Sc2ncccn2)ccn1 | -12.3
COCCNC(=O)Cn1c(-c2ccco2)cc2cccnc21 | -5.09
Nc1nccnc1C1CN(C(=O)COc2cccnc2)CCO1 (stereo unspecified) | -1.83
COCCNc1nnc(-c2ccccn2)s1 | 6.1
Clc1ccc(CN(CCN2CCOCC2)Cc2cccnc2)c(Cl)c1 | -4.25
Cc1cc(C)n(CCCC(=O)N2CCc3ncc(Cl)cc3C2)n1 | -25.3
CN(CC1(O)CCCN(c2ccccn2)C1)C(=O)CC1CCOCC1 (stereo unspecified) | -5.44
CC(NC(=O)c1cnccn1)c1nnc2ccccn12 (stereo unspecified) | 5.1
CC1(C)COCCN1C(=O)CCc1nc(-c2ccc(Cl)cc2)no1 | 25.4

SMILES | cytotoxicity at 10 µM [%]
O=C(CNc1nc(C2CC2)ns1)N1CCc2sccc2C1 | 17.3
O=C(Nc1ccc(-c2ccccc2)cn1)C1CCN(C(=O)C2CC2)CC1 | -14.8
Cc1nc(CN2CCN(c3ccc(Cl)cn3)CC2)no1 | 1.3
Cc1ncncc1C(=O)N1CCCN(Cc2nccn2C(C)C)CC1 | 5.79
CCN(Cc1ccco1)C(=O)C1=NN(c2ccccc2)C(=O)CN1 | 6.35
CCN(CC(C)C#N)C(=O)CNc1ccc(F)c(C)c1 (stereo unspecified) | 17.5
C=C(C)CN(CC)C(=O)c1cc(F)ccc1NS(C)(=O)=O | -2.12
COCCN(CCOC)C(=O)c1ccn(-c2ccccc2Cl)n1 | -1.59
CCOC(=O)N(C)C1CCN(Cc2ccsc2)CC1 | -0.572
CCc1nnc2n1CCN(C(=O)C(C)Oc1ccc(C#N)cc1)C2 (stereo unspecified) | -7.04
CCN(CC)C(=O)CS(=O)(=O)c1cc(OC)c(OC)cc1C | -2.58
CCn1ccnc1CN1CCN(c2ncnc3ccsc23)CC1 | 5.39
CC(NC(=O)NCc1cccc(CN2CCCC2)c1)c1nccs1 (stereo unspecified) | -7.43
COc1ncccc1CNC(=O)c1c[nH]c(=O)c(Br)c1 | -2.62
Cc1noc(-c2cccnc2N2CCOC(C)(c3cnn(C)c3)C2)n1 (stereo unspecified) | 4.08
O=C(N1CCN(CCO)CC1)C1(O)Cc2ccccc2C1 | -2.92
Cc1nn(C)c(N2CCCN(C)CC2)c1CNC(=O)CC1CCCC1 | -7.43
Cc1nonc1NC(=O)C1SCCc2sccc21 (stereo unspecified) | -2.82
CC(C)(C)OC(=O)NCC1CCCCN1Cc1cccc(C(N)=O)c1 (stereo unspecified) | -2.27
CC(C)NC(=O)CCNC(=O)Nc1cccc(-c2nccn2C)c1 | -1.39
CN(CC(=O)Nc1cc(-c2cc(Cl)cc(Cl)c2)[nH]n1)S(C)(=O)=O | 6.72
C1CN(c2nc(C3CC3)ns2)CCS1 | -11.6
COc1ccc2cc(CN(C)C(C)c3nc(C(C)(C)C)no3)ccc2c1 (stereo unspecified) | 1.44

SMILES | cytotoxicity at 10 µM [%]
CC(C)c1nnc2n1CCN(C(=O)c1ccc(OCC3CC3)nc1)C2 | -0.556
Cc1csc(C2CCCCN2C(=O)Cn2cncn2)n1 (stereo unspecified) | -0.0679
Cc1cccn2cc(CN3CCCC(c4noc(C5CC5)n4)C3)nc12 (stereo unspecified) | 2.29
CN(Cc1ccco1)C(=O)NCC(c1cccs1)N(C)C (stereo unspecified) | 4.38
CS(=O)(=O)NCC1CCCCN1C(=O)c1ccc(Br)s1 (stereo unspecified) | 1.58
CNC(=O)NC(C)c1nc(-c2ccccc2)c[nH]1 (stereo unspecified) | 0.995
CC(C)CC(C(=O)N(C)Cc1ncnn1C)N1CCCCC1=O (stereo unspecified) | -0.159
O=c1[nH]nc(CNc2ncc(Br)cn2)[nH]1 | -5.12
CC(=O)Nc1ccc(CNc2ccn(Cc3ccccc3)n2)cc1 | 10.1
CC(=O)c1cc(C(=O)NC2(c3ccccc3)CCC2)n(C)c1 | -11.7
NC(=O)N1CCCN(C(=O)Nc2cc(-n3cccc3)ccc2F)CC1 | -2.09
CCC(C)NC(=O)CS(=O)(=O)Cc1cc(C)ccc1C (stereo unspecified) | -3.06
CC(=O)N(C)Cc1cccc(NC(=O)N(C)Cc2nccs2)c1 | -6.77
CN1CC(C(=O)NCCc2ccc(F)c(Br)c2)CC1=O (stereo unspecified) | 3.57
CC(C)CNC(=O)CSc1nnc(OC(C)C)s1 | 1.97
CCCn1ccc2cc(NC(=O)NCCn3cnnc3CC)ccc21 | 2.47
Cc1nn(CCO)c(C)c1CNC1CCC(C)(C)c2ccccc21 (stereo unspecified) | -3.34
COc1ccc(CCC2CCCN(C(=O)CCc3cc(O)no3)C2)cc1 (stereo unspecified) | -3.66
O=C(CN1C(=O)CCNC1=O)N1CCOC(c2ccc(Cl)c(Cl)c2)C1 (stereo unspecified) | 6.28
Cc1cc(C)c(-n2cc(CCO)cn2)cc1C | 0.334
COc1ccccc1[C@@H]1CN(Cc2c(C)noc2C)C[C@H]1C(=O)O | -9.94
Clc1cc(NCc2ccncc2)nc2[nH]ccc12 | 6.58
CC(C)N1CCCC(C(=O)NCc2noc(Cc3ccccc3)n2)C1 (stereo unspecified) | -1.49

SMILES | cytotoxicity at 10 µM [%]
CN(Cc1cnccn1)CC1CCOc2ccccc2C1 (stereo unspecified) | -3.75
c1ccc2sc(N3CCCC4(CCOC4)C3)nc2c1 (stereo unspecified) | -5.08
Cc1ccccc1[C@@H]1CN(CCCS(=O)(=O)N(C)C)C[C@H]1C(=O)O | -5.51
COc1ccccc1CN1C(=O)O[C@@H]2CN(Cc3cccc(C)n3)C[C@@H]21 | 2.64
CN(C)C(=O)c1ccc2c(c1)N(C)C(CC(=O)NCCOCCO)CO2 (stereo unspecified) | -7.96
Cc1nccc(-c2ccccc2)c1C(=O)N1CCC2(CC(=O)NC2=O)C1 (stereo unspecified) | -2.12
Cc1n[nH]c(C)c1CC(=O)N1CCCN(C)C2(CCN(C)CC2)C1 | 11.7
COc1ccc(OCc2nc(C(=O)N3CCC(NC(C)=O)C3)co2)cc1 (stereo unspecified) | -1.21
CN(Cc1noc2c1CCCC2)C(=O)CN1C(=O)COc2ccccc21 | -55.1
O=C(O)C1(O)CCN(c2ccnc3c(C(F)(F)F)cccc23)CC1 | 5.56
COc1ccc([C@@H]2CN(c3cc(C(=O)O)ccn3)C[C@H]2N(C)C)cc1 | 10.3
CCC1c2cccn2CCN1C(=O)c1ccno1 (stereo unspecified) | -8.58
Cc1ccccc1CN(C)C(=O)CN1CCCC(Cn2cncn2)C1 (stereo unspecified) | -2.87
CCOCCN1CCN(CCCS(C)(=O)=O)CC1C (stereo unspecified) | -4.14
Cc1cc(CN(C)CC(c2cccs2)N2CCOCC2)on1 (stereo unspecified) | 0.049
Cc1nc(C)n(CC2CCCN(Cc3ccc4c(c3)OCCO4)C2)n1 (stereo unspecified) | -18.9
O=C(NCc1nn(-c2ccccc2)c2c1CCC2)N1CCCC(O)C1 (stereo unspecified) | -10.2
COC(=O)c1cc(C(=O)N2CCOC(C)(C)C2)n(-c2ccccc2)n1 | -2.81
Cc1cnn(CCNCc2nc(-c3ccccn3)no2)c1 | -8
Cn1c(CN2CCCC(c3noc(C4CC4)n3)C2)cc(=O)n(C)c1=O (stereo unspecified) | -11.2
CC(C)c1ccc(OCC(=O)N2CCOCC2c2ncon2)cc1 (stereo unspecified) | -9.01
O=C(NCCOC1CCCC1)c1ccc(-c2ccco2)[nH]c1=O | -20
Cc1ccc(S(=O)(=O)NCc2cccc(C(=O)N3CCCC3)c2)cc1F | -14.5

SMILES | cytotoxicity at 10 µM [%]
COc1cccc(COCC(=O)N2CCCC2Cn2cccn2)c1 (stereo unspecified) | -0.153
c1ccc2oc(CN3CCOC(Cn4cccn4)C3)nc2c1 (stereo unspecified) | -18.2
CNC(=O)[C@@H](c1ccccc1F)N1CCC[C@H]1C(=O)NC1CCCC1 | 0.344
CC(C)OCCCN(Cc1cnn(C)c1)Cc1ccccn1 | 1.24
O=S(=O)(C1CC1)N1CCn2cc(CNc3ccccn3)nc2C1 | 8.04
O=C(NCc1cccnc1)C1=NOC2(CCN(C(=O)N3CCCC3)C2)C1 (stereo unspecified) | -4.8
CC(=O)N1Cc2nccn2CC(CNC(=O)c2cccnc2)C1 (stereo unspecified) | -146
c1cncc(-c2ncnc3c2CCN(Cc2cccs2)CC3)c1 | 19.9
Cc1cnc(N2CCCC3(CCN(Cc4csc(C)n4)C3=O)C2)nc1 (stereo unspecified) | -5.15
COCCN1CCO[C@H]2CN(C(=O)c3ccncc3F)C[C@H]21 | -141
O=C(NC1CC1)[C@@H]1CCO[C@@H]2CCN(C3CCOCC3)C[C@H]21 | -9.99
CCc1ncnc2c1CCN(C(=O)c1ccncc1F)CC2 | -88.5
O=C(NCc1cccs1)[C@H]1CC[C@@H]2[C@@H](CCN2c2ncccn2)O1 | -24.2
Cn1nnc2c1CCN(Cc1ccco1)C2COCc1ccccc1 (stereo unspecified) | -133
CN(C)C1COC2(CCN(Cc3ccc4c(c3)OCO4)CC2)C1 (stereo unspecified) | -5.19
O=C1N(c2cccnc2)CCC12CCCN(Cc1cccnc1)C2 (stereo unspecified) | 0.951
Cc1ncsc1CN1C[C@@H]2COC[C@]2(CNC(=O)c2ccccc2)C1 | -2.39
COCC1CC2(CCN(Cc3nccn3C)CC2)CN1c1ncccn1 (stereo unspecified) | 5.1
Cc1cccc(C(=O)N2C[C@@H]3C(CC(=O)NC(C)C)[C@@H]3C2)n1 (stereo partly specified) | -3.69
